An excerpt weighted towards active compounds, which were near 5.4% of everything screened.
E coli WT exp: E. coli BW25113 growth inhibition, expanded screen; OD600 absorbance; growth inhibition, % at 100 µM; 0.15% of 98,000 active;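 active = growth inhibition above about 50% at one test dose, limit read from the data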;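 also: growth measured after 20 h incubation at 37 °C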
HePTP inhibitor: blocks human HePTP tyrosine phosphatase. inhibition, % at 20 µM. P35236. AID 521. 0.64% of 110,000 active. recombinant HePTP phosphatase activity, OD absorbance; in the data active = inhibition above about 50%;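 also: plate controls were vehicle for no effect and reference inhibitor for full effect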
Target sequence (P35236 whole entry, looked up): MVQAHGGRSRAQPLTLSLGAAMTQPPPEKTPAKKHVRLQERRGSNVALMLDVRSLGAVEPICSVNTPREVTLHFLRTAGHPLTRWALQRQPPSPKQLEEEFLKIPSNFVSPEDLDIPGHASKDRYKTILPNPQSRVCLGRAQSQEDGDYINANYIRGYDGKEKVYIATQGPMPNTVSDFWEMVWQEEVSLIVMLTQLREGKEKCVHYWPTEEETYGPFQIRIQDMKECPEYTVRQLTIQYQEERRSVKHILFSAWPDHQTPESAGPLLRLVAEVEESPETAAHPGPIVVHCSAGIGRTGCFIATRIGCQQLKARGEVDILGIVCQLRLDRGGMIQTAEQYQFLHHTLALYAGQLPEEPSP
PLAP activator: human PLAP activation; activation fold at 20 µM; purified PLAP enzyme, luminescent substrate read-out; active compounds read high; P05187; AID 696; 1.2% of 96,000 active; in the data active = activation fold above about 2
PostGolgi yeast: growth inhibition of a yeast mutant, post-Golgi transport screen; post-Golgi transport phenotypic cell assay; inhibition, % at 10 µM; 0.9% of 98,000 active; AID 739;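 also: yeast cells grown in 1536-well plates; yeast grown about 18 h at 30C before absorbance read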
tolC growth inh: E. coli tolC mutant growth inhibition. E. coli BW25113 tolC mutant growth, OD615. growth inhibition, % at 10 µM (by protocol). 2.2% of 65,000 active. AID 573;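 active = growth inhibition at or above a cutoff equal to the mean over every tested compound plus 3 SD, cut at about 60% in these data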;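 also: growth measured after 20 h incubation at 37 °C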
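Signal: optical density read at 615 nm; Assay system: E. coli ΔtolC::kan strain BW25113; Times: 20 h incubation with compound, 37 °C; Dosing: 10 µM final, single dose.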
PostGolgi ctrl: inhibits growth of the yeast control strain; 5% of 98,000 active; inhibition, % at 10 µM; AID 738; efflux-deficient yeast background strain, growth absorbance A615, 16 h
* = called active by the depositor; nt = not tested or not shown. Rule as the data show it, unless noted: active = inhibition above about 30%; inactive = the rest.

SMILES	E coli WT exp	HePTP inhibitor	PLAP activator	PostGolgi yeast	tolC growth inh	PostGolgi ctrl
COCCNC(=O)C1CC(c2cccc(OC)c2)=NO1 (stereo not given)	6	10	1	8	-15	37*
O=S(=O)(Nc1ccc2oc(-c3ccccc3)nc2c1)c1ccccc1	-4	-5	1.3	0	100*	33*
CN(C)c1cccc(C(=O)Nc2ccc(Cl)cc2Cl)c1	nt	2	nt	nt	nt	nt
CC(=O)N(c1ccc(N(C(C)=O)S(=O)(=O)c2cccs2)cc1)S(=O)(=O)c1cccs1	9	3	1	0	17	66*
CCc1c(C)[nH]c2nc3ccccc3n2c1=O	-7	nt	2.3*	-2	nt	12
Cc1ccc(S(=O)(=O)N2CCN(C(=O)CCC(=O)OCC(=O)Nc3cccc(C#N)c3)CC2)cc1	-8	-8	1.5	2	-8	32*
COc1ccccc1Cc1nc(-c2ccc(Br)o2)no1	6	-1	1	-10	61*	2
CCc1ccc2[nH]c(=O)c(CN(Cc3ccc4c(c3)OCO4)Cc3nnnn3C3CCCC3)cc2c1	-9	1	1.5	-2	49	15
Cc1ccc(Nc2nc3nonc3n3cnnc23)cc1C	nt	14	nt	nt	nt	nt
O=C(N/N=C/c1ccc(Cl)cc1Cl)c1cc(O)cc(O)c1	nt	-5	nt	nt	nt	nt
CC1CCCCN1S(=O)(=O)c1ccc(NC(=O)c2cccs2)cc1 (stereo not given)	-3	3	0.4	-12	53	33*
CC(=O)Nc1ccc(S(=O)(=O)Nc2ccc(S(=O)(=O)N3CCCCC3)cc2)cc1	nt	5	nt	nt	nt	nt
Cc1ccc(-c2cc(C(=O)Nc3cnn(C45CC6CC(CC(C6)C4)C5)c3)no2)cc1	-8	7	0.8	-9	-1	8
CCCCN(C(=O)CSc1nnc(Nc2ccc(C)c(C)c2)s1)c1c(N)n(Cc2ccccc2)c(=O)[nH]c1=O	-6	nt	1.9	-7	nt	37*
COc1ccc(N(CC(=O)Nc2nc3ccc(C)cc3s2)S(=O)(=O)c2c(C)nn(C)c2C)cc1	-5	-4	1.5	-1	60	32*
O=C(c1ccccc1)C(CCC(CN1CCOCC1)C(=O)c1ccccc1)CN1CCOCC1 (stereo not given)	8	4	1.3	-1	13	41*
CCCOc1ccc(/C=N/N(C)c2cc(C)nc(-c3ccccc3O)n2)c(O)c1	nt	-5	nt	nt	nt	nt
O=S(=O)(N1CCCCC1)N1CCN(c2ccccc2F)CC1	0	nt	0.9	15	nt	-3
CCN(CC(=O)Nc1ccccc1Br)Cc1nc2ccccc2c(=O)[nH]1	6	nt	2.3*	1	nt	4
CCCc1nc2sc3ccccc3c(=O)c2c(=O)n1Cc1ccco1	10	16	1	14	70*	-5
CCOc1ccc(C(=O)Nc2ccc(C(C)=O)cc2)cc1OCC	nt	13	nt	nt	nt	nt
Cc1ccc(C)c(S(=O)(=O)Nc2ccc3scnc3c2)c1	7	-1	1.4	-5	15	50*
O=C(Nc1ccccc1)c1ccc(S(=O)(=O)N2CCCc3ccccc32)cc1	nt	9	nt	nt	nt	nt
O=C(Nc1ccccc1N1CCCC1)c1ccco1	5	2	0.8	11	-11	19
CS(=O)(=O)c1sc2nc(-c3cccs3)cc(-c3ccccc3)c2c1N	-6	0	1.3	0	17	6
SMILES	E coli WT exp	HePTP inhibitor	PLAP activator	PostGolgi yeast	tolC growth inh	PostGolgi ctrl
COc1ccc(/C=C/C(=O)Nc2ccc3c(c2)oc2ccccc23)cc1	nt	8	nt	nt	nt	nt
Cc1ccc(N2CCN(C(=O)c3ccccc3Br)CC2)c(C)c1	-2	13	1.5	1	40	37*
CCOC(=O)c1cc(-c2ccc(OC)cc2F)nc2c1c(C)nn2CCC#N	-22	nt	1.1	-3	nt	45*
COc1ccccc1N1C(=O)NC(=O)/C(=C\c2cc3ccccc3n2C)C1=O	nt	0	nt	nt	nt	nt
O=C(CSc1ccncc1)OCc1ccc([N+](=O)[O-])cc1	nt	9	nt	nt	nt	nt
C=CCOC(=O)C1CC=CCC1C(=O)Nc1nc2ccc(OCC)cc2s1 (stereo not given)	nt	-12	nt	nt	nt	nt
Cc1cc(C(=O)NCc2ccco2)no1	14	nt	0.9	30*	nt	11
Cc1cc2nc(C)n(CCCNC(=O)Nc3ccc(F)cc3)c2cc1C	6	nt	2.3*	9	nt	-10
O=C1NC(=Nc2ccc(Br)cc2)S/C1=C\c1ccccc1[N+](=O)[O-]	nt	7	nt	nt	nt	nt
COc1cccc(Oc2nnnn2-c2ccccc2)c1	3	10	0.9	4	6	11
Cc1cc(NC(=O)COc2cccc(Oc3ccccc3)c2)no1	-3	9	0.9	5	-7	31*
Cc1c(Cl)cccc1NC(=O)c1ccc(-n2ccnc2)nc1	-4	nt	1.1	2	nt	34*
O=C1NC(=S)NC(=O)C1=Cc1ccc(OCc2ccc3ccccc3c2)c(Br)c1	nt	52*	nt	nt	nt	nt
O=c1c2ccccc2c(-c2ccc(Cl)cc2)nn1-c1ccccc1	0	nt	0.9	6	nt	40*
COc1ccc(C(=O)NC(=S)N2CCCCCC2)cc1	nt	6	nt	nt	nt	nt
COc1ccc(/C=N/NC(=O)c2ccn[nH]2)cc1COc1ccc(Cl)cc1Cl	-2	nt	1.1	0	nt	62*
O=C(Nc1ccc2c(c1)OCO2)C1COc2ccccc2O1 (stereo not given)	9	-4	0.8	-11	14	-1
COCc1cc(C)nc2sc3c(=O)oc(C)nc3c12	4	0	1.1	21	66*	-2
CCc1c(C(=O)Nc2cc(C)ccc2OC)[nH]c(C)c1C(C)=O	-19	12	0.8	29	-4	55*
CCc1ccc(N2CC(C(=O)Nc3ccc(C)c(S(=O)(=O)N4CCOCC4)c3)CC2=O)cc1 (stereo not given)	-3	nt	2*	-19	nt	2
Cc1cc(N2CCN(C(=O)c3ccco3)CC2)n2ncc(-c3ccccc3)c2n1	-4	13	1.1	101*	25	102*
N#Cc1cc2c(nc1SCc1nc3ccccc3[nH]1)CCC2	3	9	2.1*	-1	57	12
O=C(Nc1cccc(-c2nc3ccccc3s2)c1)c1cc2ccccc2o1	nt	-9	nt	nt	nt	nt
COC(=O)C1=NN(C(=O)c2cccc([N+](=O)[O-])c2)C(O)(c2ccccc2)C1 (stereo not given)	nt	104*	nt	nt	nt	nt
CCOC(=O)c1c(N)sc2c1CCC(C)C2 (stereo not given)	18	4	1	8	9	12
C=CCN1C(=O)/C(=C/c2cccc([N+](=O)[O-])c2)C(=O)NC1=S	nt	10	nt	nt	nt	nt
Fc1ccc(Sc2cc(Cl)c(-c3ccccc3)nn2)cc1	-8	nt	0.8	-3	nt	39*
CCOC(=O)c1cc(-c2ccccc2)nc2c1c(C)nn2-c1ccccn1	-6	nt	1.5	-3	nt	42*

Screens (PubChem)
